In ChEMBL document CHEMBL3232892, “Inhibition of cellular proliferation and induction of apoptosis in human lung adenocarcinoma A549 cells by T-type calcium channel antagonist” (Bioorg Med Chem Lett, 2014):
Calls of active or inactive are those of the source. The rule behind the calls is not given here.

Key:
[1] = target: T1, Voltage-dependent T-type calcium channel subunit alpha-1G (Homo sapiens, UniProt O43497); test: Inhibition of T-type CaV3.1 channel (unknown origin) expressed in HEK293 cells assessed as inhibition of calcium current by whole cell patch-clamp method; format: cell-based
T1 sequence (O43497 whole entry): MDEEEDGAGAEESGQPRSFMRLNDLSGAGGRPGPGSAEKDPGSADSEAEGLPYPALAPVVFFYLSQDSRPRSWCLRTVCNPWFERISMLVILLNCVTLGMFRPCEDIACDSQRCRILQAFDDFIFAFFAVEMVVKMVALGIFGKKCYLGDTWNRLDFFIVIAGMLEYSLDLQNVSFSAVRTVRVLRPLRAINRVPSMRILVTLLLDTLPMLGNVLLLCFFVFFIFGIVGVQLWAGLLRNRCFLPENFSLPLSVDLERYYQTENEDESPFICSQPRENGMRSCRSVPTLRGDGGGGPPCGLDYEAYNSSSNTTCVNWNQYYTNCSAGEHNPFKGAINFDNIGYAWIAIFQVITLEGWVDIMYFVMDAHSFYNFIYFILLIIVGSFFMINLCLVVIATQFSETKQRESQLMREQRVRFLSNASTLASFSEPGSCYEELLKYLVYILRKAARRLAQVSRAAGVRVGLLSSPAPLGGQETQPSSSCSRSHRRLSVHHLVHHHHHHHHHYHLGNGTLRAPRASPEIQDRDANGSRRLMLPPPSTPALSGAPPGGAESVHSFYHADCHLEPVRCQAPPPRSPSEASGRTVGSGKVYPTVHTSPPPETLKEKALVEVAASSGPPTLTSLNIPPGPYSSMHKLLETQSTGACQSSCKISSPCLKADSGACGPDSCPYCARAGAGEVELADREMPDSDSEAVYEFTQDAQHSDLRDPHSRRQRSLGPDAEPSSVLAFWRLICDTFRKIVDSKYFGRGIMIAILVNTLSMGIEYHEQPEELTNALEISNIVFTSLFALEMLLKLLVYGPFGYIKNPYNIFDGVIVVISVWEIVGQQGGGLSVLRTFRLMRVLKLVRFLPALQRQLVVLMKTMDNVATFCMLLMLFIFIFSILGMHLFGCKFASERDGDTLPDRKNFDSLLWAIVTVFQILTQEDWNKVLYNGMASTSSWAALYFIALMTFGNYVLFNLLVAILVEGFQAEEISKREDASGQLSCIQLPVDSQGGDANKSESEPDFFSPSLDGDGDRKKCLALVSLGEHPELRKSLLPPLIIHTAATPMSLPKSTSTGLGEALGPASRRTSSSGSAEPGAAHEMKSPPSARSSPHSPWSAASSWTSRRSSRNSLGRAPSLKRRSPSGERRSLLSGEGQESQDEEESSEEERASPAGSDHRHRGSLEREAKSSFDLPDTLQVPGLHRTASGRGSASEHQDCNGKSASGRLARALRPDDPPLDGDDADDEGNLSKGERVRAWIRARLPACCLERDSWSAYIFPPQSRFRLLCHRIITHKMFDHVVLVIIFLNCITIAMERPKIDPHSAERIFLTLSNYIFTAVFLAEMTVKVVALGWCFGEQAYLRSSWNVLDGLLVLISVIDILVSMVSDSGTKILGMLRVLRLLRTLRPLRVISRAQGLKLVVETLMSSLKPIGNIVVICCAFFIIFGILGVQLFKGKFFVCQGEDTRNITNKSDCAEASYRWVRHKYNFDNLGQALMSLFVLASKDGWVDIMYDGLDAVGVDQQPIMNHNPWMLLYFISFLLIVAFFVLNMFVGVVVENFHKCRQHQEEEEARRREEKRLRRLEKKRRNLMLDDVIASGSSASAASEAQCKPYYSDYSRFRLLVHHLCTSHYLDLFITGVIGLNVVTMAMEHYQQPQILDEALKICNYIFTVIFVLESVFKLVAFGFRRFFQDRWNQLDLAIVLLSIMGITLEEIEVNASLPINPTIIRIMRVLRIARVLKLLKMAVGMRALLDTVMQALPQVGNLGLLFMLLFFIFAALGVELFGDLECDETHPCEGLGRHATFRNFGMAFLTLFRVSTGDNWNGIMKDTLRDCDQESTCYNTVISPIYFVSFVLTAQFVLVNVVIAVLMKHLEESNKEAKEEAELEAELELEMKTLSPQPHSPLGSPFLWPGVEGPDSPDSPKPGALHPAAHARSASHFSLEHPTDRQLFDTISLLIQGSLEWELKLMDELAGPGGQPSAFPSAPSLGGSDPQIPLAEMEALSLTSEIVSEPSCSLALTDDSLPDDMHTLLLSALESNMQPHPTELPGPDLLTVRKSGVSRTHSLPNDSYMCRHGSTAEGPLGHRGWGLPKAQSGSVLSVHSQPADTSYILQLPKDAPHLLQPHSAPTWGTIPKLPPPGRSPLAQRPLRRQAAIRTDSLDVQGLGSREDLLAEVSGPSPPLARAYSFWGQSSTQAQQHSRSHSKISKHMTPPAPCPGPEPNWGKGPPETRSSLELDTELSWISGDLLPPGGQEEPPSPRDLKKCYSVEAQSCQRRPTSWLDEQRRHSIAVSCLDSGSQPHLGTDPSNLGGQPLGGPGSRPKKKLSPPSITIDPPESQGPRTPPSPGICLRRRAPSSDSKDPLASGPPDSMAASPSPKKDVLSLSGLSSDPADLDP

[2] = tested on: A549; test: Cell cycle arrest in human A549 cells assessed as accumulation at G0/G1 phase at 5 uM after 24 hrs by flow cytometry (reference value: 53.1 %); format: functional
[3] = tested on: A549; test: Induction of apoptosis in human A549 cells assessed as late apoptotic cells at 1 uM after 24 hrs by annexin V/PI staining-based FACS analysis (reference value: 3.5 %)
[4] = tested on: A549; test: Induction of apoptosis in human A549 cells assessed as necrotic cells at 1 uM after 24 hrs by annexin V/PI staining-based FACS analysis (reference value: 2.8 %)
[5] = tested on: A549; test: Induction of apoptosis in human A549 cells assessed as necrotic cells at 3 uM after 24 hrs by annexin V/PI staining-based FACS analysis (reference value: 2.8 %)
[6] = tested on: A549; test: Cell cycle arrest in human A549 cells assessed as accumulation at sub-G1 phase at 5 uM after 24 hrs by flow cytometry (reference value: 7.8 %); format: functional
[7] = tested on: A549; test: Induction of apoptosis in human A549 cells assessed as early apoptotic cells at 3 uM after 24 hrs by annexin V/PI staining-based FACS analysis (reference value: 2.6 %)
[8] = tested on: A549; test: Selectivity ratio of IC50 for human A549 cells to IC50 for human MIAPaCa2 cells; format: functional
[9] = tested on: A549; test: Induction of apoptosis in human A549 cells assessed as reduction in pro-caspase-9 expression at 5 uM after 24 hrs by Western blot analysis; format: functional, cell-based
Outline: (§1)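 Cells treated 24 h without compound or at 1, 3 or 5 µM. Pro-caspase-3, pro-caspase-9 and PARP cleavage assessed by Western blot.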

[10] = tested on: A549; test: Induction of apoptosis in human A549 cells assessed as reduction in pro-caspase-3 expression at 5 uM after 24 hrs by Western blot analysis; format: functional, cell-based; outline: as §1
[11] = tested on: A549; test: Cell cycle arrest in human A549 cells assessed as accumulation at G2/M phase at 5 uM after 48 hrs by flow cytometry (reference value: 25.4 %); format: functional
[12] = tested on: A549; test: Induction of apoptosis in human A549 cells assessed as early apoptotic cells at 5 uM after 24 hrs by annexin V/PI staining-based FACS analysis (reference value: 2.6 %)
[13] = target: T1, Voltage-dependent T-type calcium channel subunit alpha-1G; test: Inhibition of T-type CaV3.1 channel (unknown origin) expressed in HEK293 cells assessed as inhibition of calcium current at 1 uM by whole cell patch-clamp method; format: cell-based
[14] = tested on: A549; test: Cell cycle arrest in human A549 cells assessed as accumulation at S phase at 5 uM after 48 hrs by flow cytometry (reference value: 12.0 %); format: functional
[15] = tested on: A549; test: Cytotoxicity against human A549 cells after 48 hrs by MTT assay; format: functional, cell-based; settings: for IC50: A549, 48 h
Outline: (§2)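 Cells seeded and grown 24 h, then exposed 48 h to a range of concentrations in DMSO (final 0.1%), with vehicle controls at equal DMSO. Medium replaced with 0.5 mg/mL MTT in RPMI with 10% FBS for 2 h at 37 °C, reduced dye dissolved in DMSO, absorbance read at 540 nm. Triplicates; IC50 from dose–response.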

[16] = tested on: A549; test: Induction of apoptosis in human A549 cells assessed as viable cells at 1 uM after 24 hrs by annexin V/PI staining-based FACS analysis (reference value: 91.1 %); settings: A549, 24 h
[17] = tested on: A549; test: Induction of apoptosis in human A549 cells assessed as viable cells at 3 uM after 24 hrs by annexin V/PI staining-based FACS analysis (reference value: 91.1 %); settings: A549, 24 h
[18] = tested on: A549; test: Cell cycle arrest in human A549 cells assessed as accumulation at G2/M phase at 5 uM after 24 hrs by flow cytometry (reference value: 21.6 %); format: functional
[19] = tested on: A549; test: Cell cycle arrest in human A549 cells assessed as accumulation at sub-G1 phase at 5 uM after 48 hrs by flow cytometry (reference value: 4.9 %); format: functional
[20] = tested on: MIA PaCa-2; test: Ratio of KYS05090 IC50 to compound IC50 for human MIAPaCa2 cells after 48 hrs by MTT assay; format: functional
[21] = tested on: A549; test: Cell cycle arrest in human A549 cells assessed as accumulation at G0/G1 phase at 5 uM after 48 hrs by flow cytometry (reference value: 57.8 %); format: functional
[22] = tested on: A549; test: Induction of apoptosis in human A549 cells assessed as late apoptotic cells at 5 uM after 24 hrs by annexin V/PI staining-based FACS analysis (reference value: 3.5 %)
[23] = tested on: A549; test: Induction of apoptosis in human A549 cells assessed as late apoptotic cells at 3 uM after 24 hrs by annexin V/PI staining-based FACS analysis (reference value: 3.5 %)
[24] = tested on: A549; test: Induction of apoptosis in human A549 cells assessed as increase in PARP protein cleavage at 5 uM after 24 hrs by Western blot analysis; format: functional, cell-based; outline: as §1
[25] = tested on: MIA PaCa-2; test: (§3) Cytotoxicity against human MIAPaCa2 cells after 48 hrs by MTT assay; format: functional, cell-based; outline: as §2
[26] = as §3; format: functional, cell-based; settings: MIA PaCa-2, 48 h; outline: as §2
[27] = tested on: A549; test: Induction of apoptosis in human A549 cells assessed as viable cells at 5 uM after 24 hrs by annexin V/PI staining-based FACS analysis (reference value: 91.1 %); settings: A549, 24 h
[28] = tested on: A549; test: Induction of apoptosis in human A549 cells assessed as early apoptotic cells at 1 uM after 24 hrs by annexin V/PI staining-based FACS analysis (reference value: 2.6 %)
[29] = tested on: A549; test: Cell cycle arrest in human A549 cells assessed as accumulation at S phase at 5 uM after 24 hrs by flow cytometry (reference value: 17.6 %); format: functional
[30] = tested on: A549; test: Induction of apoptosis in human A549 cells assessed as necrotic cells at 5 uM after 24 hrs by annexin V/PI staining-based FACS analysis (reference value: 2.8 %)
[31] = tested on: A549; test: Ratio of KYS05090 IC50 to compound IC50 for human A549 cells after 48 hrs by MTT assay; format: functional
[32] = tested on: A549; test: Cell cycle arrest in human A549 cells assessed as accumulation at G2/M phase at 10 uM after 24 hrs by flow cytometry (reference value: 21.6 %); format: functional
[33] = tested on: A549; test: Cell cycle arrest in human A549 cells assessed as accumulation at G2/M phase at 10 uM after 48 hrs by flow cytometry (reference value: 25.4 %); format: functional
[34] = tested on: A549; test: Cell cycle arrest in human A549 cells assessed as accumulation at sub-G1 phase at 10 uM after 48 hrs by flow cytometry (reference value: 4.9 %); format: functional
[35] = tested on: A549; test: Cell cycle arrest in human A549 cells assessed as accumulation at G0/G1 phase at 10 uM after 24 hrs by flow cytometry (reference value: 53.1 %); format: functional
[36] = tested on: A549; test: Cell cycle arrest in human A549 cells assessed as accumulation at sub-G1 phase at 10 uM after 24 hrs by flow cytometry (reference value: 7.8 %); format: functional
[37] = tested on: A549; test: Cell cycle arrest in human A549 cells assessed as accumulation at S phase at 10 uM after 24 hrs by flow cytometry (reference value: 17.6 %); format: functional
[38] = tested on: A549; test: Cell cycle arrest in human A549 cells assessed as accumulation at G0/G1 phase at 10 uM after 48 hrs by flow cytometry (reference value: 57.8 %); format: functional
[39] = tested on: A549; test: Cell cycle arrest in human A549 cells assessed as accumulation at S phase at 10 uM after 48 hrs by flow cytometry (reference value: 12.0 %); format: functional

Work on `CN(C)CCN1CCN(C2=Nc3ccccc3C(CC(=O)NCc3ccccc3)N2c2ccc(C3CCCCC3)cc2)CC1.Cl` (stereo unspecified) yielded an IC50 [1] of 1.04 µM, an Activity [2] of 55.4% and an Activity [3] of 3.2%. For the same compound, the Activity [4] was 2.5%, the Activity [5] was 0.3% and the Activity [6] was 15.8%. For the same compound, the Activity [7] was 30.4%, the “Ratio IC50” value [8] was 2 and the Activity [9] was “Active”. The Activity [10] was “Active”, the Activity [11] was 1.9% and the Activity [12] was 32.1%. For the same compound, the inhibition [13] was 53.2%, the Activity [14] was 4.6% and the inhibition [15] was “Dose-dependent effect”. The IC50 [15] was 2.25 µM, the viability at 1 µM [16] was 91.8% and the viability at 3 µM [17] was 67.4%. The Activity [18] was 16%, the Activity [19] was 77.8% and the “Ratio IC50” value [20] was 2. For the same compound, the Activity [21] was 15.7%, the Activity [22] was 13.3% and the Activity [23] was 1.9%. The Activity [24] was “Active”, the inhibition [25] was “Dose-dependent effect” and the IC50 [26] was 0.93 µM. It also gave a viability at 5 µM [27] of 53.4%, an Activity [28] of 2.5% and an Activity [29] of 12.8%. For the same compound, the Activity [30] was 1.3% and the “Ratio IC50” value [31] was 2.

With `COCC(=O)O[C@]1(CCN(C)CCCc2nc3ccccc3[nH]2)CCc2cc(F)ccc2[C@@H]1C(C)C` [MIBEFRADIL] the Activity [32] was 13.4%, the Activity [33] was 11.2% and the Activity [34] was 10%. For the same compound, the Activity [35] was 66.1%, the IC50 [15] was 24.8 µM and the Activity [36] was 9.6%. It also gave an IC50 [26] of 18.4 µM, an Activity [37] of 10.9% and an Activity [38] of 66.8%. For the same compound, the Activity [39] was 12%.

In the case of `CN(C)CCN1CCN(C2=Nc3ccccc3C(CC(=O)NCc3ccc(N(S(C)(=O)=O)S(C)(=O)=O)cc3)N2c2ccc(-c3ccccc3)cc2)CC1.Cl` (stereo unspecified), the IC50 [1] is reported as 0.52 µM, the “Ratio IC50” value [8] is reported as 2 and the inhibition [13] is reported as 64.3%. It also gave an IC50 [15] of 20.7 µM and an IC50 [26] of 16.1 µM.

With `COc1ccc(CNC(=O)CC2c3ccccc3N=C(N(C)CCCCCCN(C)C)N2c2ccc3ccccc3c2)cc1.Cl` (stereo unspecified) the IC50 [1] was 0.73 µM, the “Ratio IC50” value [8] was 2 and the inhibition [13] was 55.2%. It also gave an IC50 [15] of 6.65 µM and an IC50 [26] of 3.99 µM.

For `CN(C)C(=O)NCCCN(C)C1=Nc2ccccc2C(CC(=O)NCc2ccc(F)cc2)N1c1ccc(-c2ccccc2)cc1.Cl` (stereo unspecified), the IC50 [1] was 0.6 µM, the “Ratio IC50” value [8] was 2 and the inhibition [13] was 53.5%. The IC50 [15] was 15 µM and the IC50 [26] was 7.43 µM.

For `CN(C)CCN1CCN(C2=Nc3ccccc3C(CC(=O)OCc3ccccc3)N2c2ccc(-c3ccccc3)cc2)CC1` (stereo unspecified), the IC50 [1] was 1.81 µM, the “Ratio IC50” value [8] was 2 and the inhibition [13] was 46.4%. For the same compound, the IC50 [15] was 4.29 µM and the IC50 [26] was 2.7 µM.

In the case of `CN(C)CCN1CCN(C2=Nc3ccccc3C(CC(=O)NCc3ccc([N+](=O)[O-])cc3)N2c2ccc(-c3ccccc3)cc2)CC1.Cl` (stereo unspecified), the “Ratio IC50” value [8] is reported as 2, the inhibition [13] is reported as 38.1% and the IC50 [15] is reported as 4.69 µM. The IC50 [26] was 2.18 µM.

For `CC(C)c1ccc(N2C(N3CCN(CCN(C)C)CC3)=Nc3ccccc3C2CC(=O)NCc2ccccc2)cc1.Cl` (stereo unspecified), the “Ratio IC50” value [8] was 2, the inhibition [13] was 39.2% and the IC50 [15] was 7.57 µM. It also gave an IC50 [26] of 3.02 µM.

In the case of `CN(C)CCCCCCN(C)C1=Nc2ccccc2C(CC(=O)NCc2ccccc2)N1c1ccc2ccccc2c1.Cl` (stereo unspecified), the “Ratio IC50” value [8] is reported as 2, the inhibition [13] is reported as 26.4% and the IC50 [15] is reported as 5.44 µM. It also gave an IC50 [26] of 2.54 µM.

With `CN(C)CCCCCN(C)C1=Nc2ccccc2C(CC(=O)NCc2ccccc2)N1c1ccc(-c2ccccc2)cc1.Cl.Cl` (stereo unspecified) the Activity [2] was 33.6%, the Activity [6] was 55.3% and the “Ratio IC50” value [8] was 2. For the same compound, the Activity [11] was 0.1%, the inhibition [13] was 76.6% and the Activity [14] was 0.6%. The IC50 [15] was 4.07 µM, the Activity [18] was 2.2% and the Activity [19] was 98.1%. It also gave an Activity [21] of 1.2%, an IC50 [26] of 1.94 µM and an Activity [29] of 8.8%.
